Laboratory results: ChEMBL document CHEMBL6115053, “Optimization and Characterization of N-Acetamide Indoles as Antimalarials That Target PfATP4” (J Med Chem, 2025)
pEC50: −log10 of the molar value. ≈ marks a conversion by molar mass, not a printed value. Calls of active or inactive are those of the source. The calls are words filed in the database; no cut-off is given here.

Columns and labels:
HepG2 = experiment: Cytotoxicity against human HepG2 cells assessed as inhibition of cell growth incubated for 48 hrs by celltiterglo assay; format: toxicity, cell-based; conditions: hepg2, 48 h
[1] = Lipophilicity, logD of compound at pH 7.4 by shake-flask method; format: physicochemical; conditions: buffer
[2] = Metabolic stability in mouse liver microsome assessed as intrinsic clearance; format: ADME; conditions: microsomes
[3] = Metabolic stability in human liver microsome assessed as intrinsic clearance; format: ADME; conditions: microsomes
Plasmodium falciparum [4] = experiment: Antiplasmodial activity against asexual Plasmodium falciparum 3D7 infected in human […] cells assessed as reduction in parasite growth measured for 72 hrs by LDH assay; format: functional, organism-based; conditions: 3D7, 72 h
[5] = Aqueous solubility in PBS buffer at pH 7.4; format: physicochemical
[6] = Metabolic stability in rat hepatocyte […] assessed as intrinsic clearance measured per 10^6 cells; format: ADME, cell-based; conditions: hepatocytes
Plasmodium falciparum [7] = experiment: Antiplasmodial activity against multidrug resistant Plasmodium falciparum Cam3.1 incubated for 48 hrs by SYBR staining based fluorometer assay; format: functional, organism-based; conditions: Cam3.1, 48 h
Plasmodium falciparum [8] = experiment: Antiplasmodial activity against multi-drug resistant Plasmodium falciparum Dd2; format: functional, organism-based
Plasmodium falciparum [9] = experiment: Antiplasmodial activity against multidrug resistant Plasmodium falciparum W2mef incubated for 48 hrs by SYBR staining based fluorometer assay; format: functional, organism-based
Plasmodium falciparum [10] = experiment: Antiplasmodial activity against wild type Plasmodium falciparum 3D7 incubated for 48 hrs; format: functional, organism-based; conditions: 3D7, 48 h
Plasmodium falciparum [11] = experiment: Antimalarial activity against synchronized-ring stage Plasmodium falciparum 3D7 assessed as reduction in parasitemia at 10 times EC50 measured at 72 hrs post-treatment by LDH assay; format: functional, organism-based
Procedure, shortened: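 Parasite reduction ratio assay in P. falciparum 3D7 with an LDH read-out. Means and SDs were taken from three replicate experiments.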

Plasmodium falciparum [12] = experiment: Antiplasmodial activity against Plasmodium falciparum 3D7 infected in RBC assessed as reduction in parasite growth measured for 8 hrs by Giemsa-staining based microscopic analysis; format: functional, organism-based
Procedure, shortened: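 Giemsa-stained thin smears were read at 8 h and the percentages of extracellular and intracellular parasites counted, compared with untreated parasites at 0 h.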

Cn1cc(-c2ccc3c(Cl)cn(CC(=O)Nc4ccccc4Cl)c3c2)cn1
CC50 (HepG2): > 40000 nM | logD [1]: 4.6 | intrinsic clearance (CLint) [2]: 177 µL/min/mg | intrinsic clearance (CLint) [3]: 65 µL/min/mg | pEC50 (Plasmodium falciparum [4]): 6.86 | solubility kinetic [5]: < 2.5 µM | intrinsic clearance (CLint) [6]: 29 uL/min/10^6 cells

COc1cc(NC(=O)Cn2ccc3ccc(-c4cn(C)nc4C)cc32)cc(OC)c1OC
CC50 (HepG2): > 40000 nM | logD [1]: 3.2 | intrinsic clearance (CLint) [2]: 207 µL/min/mg | intrinsic clearance (CLint) [3]: 105 µL/min/mg | pEC50 (Plasmodium falciparum [4]): 7.00 | solubility kinetic [5]: 8.6 µM (≈ 3.74 µg/mL) | intrinsic clearance (CLint) [6]: 11 uL/min/10^6 cells

Cc1nnc(-c2ccc3ccn(CC(=O)Nc4ccccc4)c3c2)o1
CC50 (HepG2): > 40000 nM | pEC50 (Plasmodium falciparum [4]): 5.79

COc1cc(NC(=O)Cn2cc(Cl)c3ccc(-c4cnn(C)c4)cc32)cc(OC)c1OC
CC50 (HepG2): > 40000 nM | logD [1]: 4.2 | intrinsic clearance (CLint) [2]: 53 µL/min/mg | intrinsic clearance (CLint) [3]: 15 µL/min/mg | pEC50 (Plasmodium falciparum [4]): 7.31 | solubility kinetic [5]: 2.5 µM (≈ 1.14 µg/mL) | intrinsic clearance (CLint) [6]: < 1 uL/min/10^6 cells

Cc1nnc(-c2ccc3ccn(CC(=O)Nc4cccnc4Cl)c3c2)o1
CC50 (HepG2): > 40000 nM | logD [1]: 2.1 | intrinsic clearance (CLint) [3]: 57 µL/min/mg | pEC50 (Plasmodium falciparum [4]): 5.93 | solubility kinetic [5]: 73 µM (≈ 26.8 µg/mL) | intrinsic clearance (CLint) [6]: 27 uL/min/10^6 cells

Cc1nnc(-c2ccc3ccn(CC(=O)Nc4ccc(C(F)(F)F)cc4)c3c2)o1
CC50 (HepG2): > 40000 nM | pEC50 (Plasmodium falciparum [4]): 5.68

Cn1cc(-c2cc3c(ccn3CC(=O)Nc3ccccc3Cl)cn2)cn1
CC50 (HepG2): > 40000 nM | pEC50 (Plasmodium falciparum [4]): 5.07

Cc1cccc(-c2ccc3ccn(CC(=O)Nc4ccccc4Cl)c3c2)c1
CC50 (HepG2): > 40000 nM | pEC50 (Plasmodium falciparum [4]): 5.95

Cc1nnc(-c2ccc3ccn(CC(=O)Nc4ccc(F)cc4)c3c2)o1
CC50 (HepG2): > 40000 nM | pEC50 (Plasmodium falciparum [4]): 5.42

Cn1cc(-c2ccc3ccn(CC(=O)Nc4ccccc4Cl)c3n2)cn1
CC50 (HepG2): > 40000 nM | logD [1]: 3.3 | intrinsic clearance (CLint) [3]: 458 µL/min/mg | pEC50 (Plasmodium falciparum [4]): 5.82 | solubility kinetic [5]: 2.5 µM (≈ 0.915 µg/mL) | intrinsic clearance (CLint) [6]: 92 uL/min/10^6 cells

Cc1nnc(-c2ccc3ccn(CC(=O)Nc4cccc(Cl)c4Cl)c3c2)o1
CC50 (HepG2): > 40000 nM | pEC50 (Plasmodium falciparum [4]): 5.88

COc1cc(NC(=O)Cn2cc(Cl)c3cc(F)c(-c4cn(C)nc4C)cc32)cc(OC)c1OC
CC50 (HepG2): > 40000 nM | logD [1]: 4.8 | intrinsic clearance (CLint) [2]: 73 µL/min/mg | intrinsic clearance (CLint) [3]: 64 µL/min/mg | pEC50 (Plasmodium falciparum [4]): 6.97 | solubility kinetic [5]: 2.5 µM (≈ 1.22 µg/mL) | intrinsic clearance (CLint) [6]: 5.7 uL/min/10^6 cells

Cc1nnc(-c2ccc3ccn(CC(=O)Nc4ccccc4C(F)(F)F)c3c2)o1
CC50 (HepG2): > 40000 nM | pEC50 (Plasmodium falciparum [4]): 5.51

Cc1nn(C)cc1-c1ccc2ccn(CC(=O)Nc3ccccc3Cl)c2c1
CC50 (HepG2): > 40000 nM | pEC50 (Plasmodium falciparum [4]): 6.64

COc1cccc(NC(=O)Cn2ccc3ccc(-c4nnc(C)o4)cc32)c1
CC50 (HepG2): > 40000 nM | pEC50 (Plasmodium falciparum [4]): 5.44

Cc1nnc(-c2ccc3ccn(CC(=O)Nc4cc(F)cc(F)c4)c3c2)o1
CC50 (HepG2): > 40000 nM | pEC50 (Plasmodium falciparum [4]): 5.93

O=C(Cn1ccc2ccc(-c3cnn(C(F)F)c3)cc21)Nc1ccccc1Cl
CC50 (HepG2): > 40000 nM | pEC50 (Plasmodium falciparum [4]): 5.82

Cc1nnc(-c2ccc3ccn(CC(=O)Nc4cc(F)ccc4F)c3c2)o1
CC50 (HepG2): > 40000 nM | pEC50 (Plasmodium falciparum [4]): 5.90

Cc1nnc(-c2ccc3ccn(CC(=O)Nc4cc(Cl)cc(Cl)c4)c3c2)o1
CC50 (HepG2): > 40000 nM | pEC50 (Plasmodium falciparum [4]): 5.41

Cn1cc(-c2ccc3c(F)cn(CC(=O)Nc4ccccc4Cl)c3c2)cn1
CC50 (HepG2): > 40000 nM | pEC50 (Plasmodium falciparum [4]): 6.48

Cc1nnc(-c2ccc3ccn(CC(=O)Nc4c(F)cccc4F)c3c2)o1
CC50 (HepG2): > 40000 nM | pEC50 (Plasmodium falciparum [4]): 5.78

Cc1nnc(-c2ccc3ccn(CC(=O)Nc4cccnc4)c3c2)o1
CC50 (HepG2): > 40000 nM | pEC50 (Plasmodium falciparum [4]): 5.37

Cc1nnc(-c2ccc3ccn(CC(=O)Nc4ccncc4Cl)c3c2)o1
CC50 (HepG2): > 40000 nM | pEC50 (Plasmodium falciparum [4]): 5.15

Cc1nnc(-c2ccc3ccn(CC(=O)Nc4ccncc4)c3c2)o1
CC50 (HepG2): > 40000 nM | pEC50 (Plasmodium falciparum [4]): 5.33

Cn1cc(-c2ccc3ccn(CC(=O)Nc4ccccc4Cl)c3c2)c(C(F)(F)F)n1
CC50 (HepG2): > 40000 nM | logD [1]: 4.7 | intrinsic clearance (CLint) [3]: 488 µL/min/mg | pEC50 (Plasmodium falciparum [4]): 7.37 | solubility kinetic [5]: 2.5 µM (≈ 1.08 µg/mL) | intrinsic clearance (CLint) [6]: 92 uL/min/10^6 cells

COc1ccc(NC(=O)Cn2ccc3ccc(-c4nnc(C)o4)cc32)cc1OC
CC50 (HepG2): > 40000 nM | pEC50 (Plasmodium falciparum [4]): 5.81

COc1cc(NC(=O)Cn2ccc3ccc(-c4cnn(C)c4)cc32)cc(OC)c1OC
CC50 (HepG2): > 40000 nM | logD [1]: 3.5 | intrinsic clearance (CLint) [3]: 95 µL/min/mg | pEC50 (Plasmodium falciparum [4]): 6.41 | solubility kinetic [5]: 4.6 µM (≈ 1.93 µg/mL) | intrinsic clearance (CLint) [6]: 4.6 uL/min/10^6 cells

O[C@@H](c1cc(C(F)(F)F)nc2c(C(F)(F)F)cccc12)[C@H]1CCCCN1 (racemic) [(S,R)-MEFLOQUINE]
pEC50 (Plasmodium falciparum [7]): 8.05 | pEC50 (Plasmodium falciparum [8]): 7.46 | pEC50 (Plasmodium falciparum [9]): 7.19 | pEC50 (Plasmodium falciparum [10]): 7.64

Cc1nnc(-c2ccc3ccn(CC(=O)Nc4ccccc4F)c3c2)o1
CC50 (HepG2): > 40000 nM | pEC50 (Plasmodium falciparum [4]): 5.68

Cc1ncc(-c2ccc3ccn(CC(=O)Nc4ccccc4Cl)c3c2)s1
CC50 (HepG2): > 40000 nM | pEC50 (Plasmodium falciparum [4]): 5.72

Cc1nnc(-c2ccc3ccn(CC(=O)Nc4ccccn4)c3c2)o1
CC50 (HepG2): > 40000 nM | pEC50 (Plasmodium falciparum [4]): 5.32

CCc1nc(N)nc(N)c1-c1ccc(Cl)cc1
Activity (Plasmodium falciparum [11]): Active

Cc1ccc(NC(=O)Cn2ccc3ccc(-c4nnc(C)o4)cc32)cc1
CC50 (HepG2): > 40000 nM | pEC50 (Plasmodium falciparum [4]): 5.27

CCN(CC)CCCC(C)Nc1ccnc2cc(Cl)ccc12 (configuration not stated)
Activity (Plasmodium falciparum [11]): Active | Activity (Plasmodium falciparum [12]): Active

Cc1nn(C)c(C)c1-c1ccc2ccn(CC(=O)Nc3ccccc3Cl)c2c1
CC50 (HepG2): > 40000 nM | pEC50 (Plasmodium falciparum [4]): 6.51
